Source: ChEMBL document CHEMBL1255284, “Aspergillus section Fumigati: antifungal susceptibility patterns and sequence-based identification” (2008)
Converted amounts (≈) assume the structure as drawn.

How the values were obtained:
[1] = test system: Aspergillus lentulus; assay: Antimicrobial activity against Aspergillus lentulus isolate CNM-CM-3364 obtained from bronchoalveolar lavage fluid of patient after 48 hrs by broth microdilution method; format: functional; conditions: isolate CNM-CM-3364, Lung
Procedure, shortened: (§1)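 CLSI M38-A broth microdilution with modifications: RPMI 1640 with L-glutamine, 2% glucose, buffered to pH 7 with 0.165 M MOPS. Inoculum of 1 × 10^5 to 5 × 10^5 CFU/ml from 3- to 5-day-old cultures. Incubated 35°C, 48 h, humid. Visual reading with a mirror. MIC is complete growth inhibition; echinocandin MEC is hyphal morphological alteration. Azoles 8 to 0.015 μg/ml; others 16 to 0.03 μg/ml.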

[2] = test system: Aspergillus lentulus; assay: Antimicrobial activity against Aspergillus lentulus isolate CNM-CM-3537 obtained from sputum of patient after 48 hrs by broth microdilution method; format: functional; conditions: isolate CNM-CM-3537, 48 h; procedure, shortened: as §1
[3] = test system: Aspergillus lentulus; assay: Antimicrobial activity against Aspergillus lentulus isolate CNM-CM-4415 obtained from sputum of patient after 48 hrs by broth microdilution method; format: functional; conditions: isolate CNM-CM-4415, 48 h; procedure, shortened: as §1
[4] = test system: Aspergillus lentulus; assay: Antimicrobial activity against Aspergillus lentulus isolate CNM-CM-4387 obtained from sputum of patient after 48 hrs by broth microdilution method; format: functional; conditions: isolate CNM-CM-4387, 48 h; procedure, shortened: as §1
[5] = test system: Neosartorya pseudofischeri; assay: Antimicrobial activity against Neosartorya pseudofischeri isolate CNM-CM-3914 obtained from nail of patient after 48 hrs by broth microdilution method; format: functional; conditions: Aspergillus thermomutatus, isolate CNM-CM-3914, 48 h
Procedure, shortened: (§2)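 CLSI M38-A broth microdilution with modifications: RPMI 1640 with L-glutamine, MOPS-buffered to pH 7, plus 2% glucose. Inoculum 1 × 10^5 to 5 × 10^5 CFU/ml from 3–5-day cultures. Incubated at 35°C for 48 h, humid. Read visually with a mirror. MIC = complete growth inhibition; echinocandin MEC = altered hyphal morphology. QC strain A. fumigatus ATCC 2004305.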

[6] = test system: Aspergillus lentulus; assay: Antimicrobial activity against Aspergillus lentulus isolate CNM-CM-1290 obtained from sputum of patient after 48 hrs by broth microdilution method; format: functional; conditions: isolate CNM-CM-1290, 48 h; procedure, shortened: as §1
[7] = test system: Aspergillus lentulus; assay: Antimicrobial activity against Aspergillus lentulus isolate CNM-CM-3583 obtained from sputum of patient after 48 hrs by broth microdilution method; format: functional; conditions: isolate CNM-CM-3583, 48 h; procedure, shortened: as §1
[8] = test system: Neosartorya hiratsukae; assay: Antimicrobial activity against Neosartorya hiratsukae isolate CNM-CM-3764 obtained from oropharyngeal exudate of patient after 48 hrs by broth microdilution method; format: functional; conditions: Aspergillus hiratsukae, isolate CNM-CM-3764, 48 h; procedure, shortened: as §1
[9] = test system: Aspergillus lentulus; assay: Antimicrobial activity against Aspergillus lentulus isolate CNM-CM-3599 obtained from sputum of patient after 48 hrs by broth microdilution method; format: functional; conditions: isolate CNM-CM-3599, 48 h; procedure, shortened: as §1
[10] = test system: Aspergillus viridinutans; assay: Antimicrobial activity against Aspergillus viridinutans isolate CNM-CM-3147 obtained from oropharyngeal exudate of patient after 48 hrs by broth microdilution method; format: functional; conditions: isolate CNM-CM-3147, 48 h; procedure, shortened: as §1
[11] = test system: Aspergillus fumigatiaffinis; assay: Antimicrobial activity against Aspergillus fumigatiaffinis isolate CNM-CM-3227 obtained from bronchoalveolar lavage fluid of patient after 48 hrs by broth microdilution method; conditions: isolate CNM-CM-3227, Lung
[12] = test system: Aspergillus fumigatus; assay: Antimicrobial activity against Aspergillus fumigatus ATCC 2004305 after 48 hrs by broth microdilution method; format: functional; conditions: ATCC 2004305, 48 h
[13] = test system: Aspergillus lentulus; assay: Antimicrobial activity against Aspergillus lentulus isolate CNM-CM-4428 obtained from skin of patient after 48 hrs by broth microdilution method; format: functional; conditions: isolate CNM-CM-4428, 48 h; procedure, shortened: as §1
[14] = test system: Neosartorya hiratsukae; assay: Antimicrobial activity against Neosartorya hiratsukae isolate CNM-CM-3303 obtained from skin of patient after 48 hrs by broth microdilution method; format: functional; conditions: Aspergillus hiratsukae, isolate CNM-CM-3303, 48 h; procedure, shortened: as §1
[15] = test system: Aspergillus lentulus; assay: Antimicrobial activity against Aspergillus lentulus isolate CNM-CM-4330 obtained from sputum of patient after 48 hrs by broth microdilution method; format: functional; conditions: isolate CNM-CM-4330, 48 h; procedure, shortened: as §1
[16] = test system: Neosartorya pseudofischeri; assay: Antimicrobial activity against Neosartorya pseudofischeri isolate CNM-CM-3769 obtained from sputum of patient after 48 hrs by broth microdilution method; format: functional; conditions: Aspergillus thermomutatus; procedure, shortened: as §2
[17] = test system: Neosartorya pseudofischeri; assay: Antimicrobial activity against Neosartorya pseudofischeri isolate CNM-CM-4060 obtained from sputum of patient after 48 hrs by broth microdilution method; format: functional; conditions: Aspergillus thermomutatus; procedure, shortened: as §2
[18] = test system: Aspergillus lentulus; assay: Antimicrobial activity against Aspergillus lentulus isolate CNM-CM-4420 obtained from nail of patient after 48 hrs by broth microdilution method; format: functional; conditions: isolate CNM-CM-4420, 48 h; procedure, shortened: as §1
[19] = test system: Aspergillus fumigatiaffinis; assay: Antimicrobial activity against Aspergillus fumigatiaffinis isolate CNM-CM-2280 obtained from sputum of patient after 48 hrs by broth microdilution method; conditions: isolate CNM-CM-2280, 48 h
[20] = test system: Neosartorya hiratsukae; assay: Antimicrobial activity against Neosartorya hiratsukae isolate CNM-CM-3740 obtained from oropharyngeal exudate of patient after 48 hrs by broth microdilution method; format: functional; conditions: Aspergillus hiratsukae, isolate CNM-CM-3740, 48 h; procedure, shortened: as §1
[21] = test system: Neosartorya hiratsukae; assay: Antimicrobial activity against Neosartorya hiratsukae isolate CNM-CM-4328 obtained from cornea of patient after 48 hrs by broth microdilution method; format: functional; conditions: Aspergillus hiratsukae, isolate CNM-CM-4328, Cornea; procedure, shortened: as §1
[22] = test system: Aspergillus lentulus; assay: Antimicrobial activity against Aspergillus lentulus isolate CNM-CM-4426 obtained from sputum of patient after 48 hrs by broth microdilution method; format: functional; conditions: isolate CNM-CM-4426, 48 h; procedure, shortened: as §1
[23] = test system: Neosartorya pseudofischeri; assay: Antimicrobial activity against Neosartorya pseudofischeri isolate CNM-CM-2270 obtained from sputum of patient after 48 hrs by broth microdilution method; format: functional; conditions: Aspergillus thermomutatus, isolate CNM-CM-2270, 48 h; procedure, shortened: as §2
[24] = test system: Aspergillus lentulus; assay: Antimicrobial activity against Aspergillus lentulus isolate CNM-CM-3538 obtained from sputum of patient after 48 hrs by broth microdilution method; format: functional; conditions: isolate CNM-CM-3538, 48 h; procedure, shortened: as §1
[25] = test system: Aspergillus viridinutans; assay: Antimicrobial activity against Aspergillus viridinutans isolate CNM-CM-4518 obtained from nail of patient after 48 hrs by broth microdilution method; format: functional; conditions: isolate CNM-CM-4518, 48 h; procedure, shortened: as §1
[26] = test system: Aspergillus lentulus; assay: Antimicrobial activity against Aspergillus lentulus isolate CNM-CM-4370 obtained from sputum of patient after 48 hrs by broth microdilution method; format: functional; conditions: isolate CNM-CM-4370, 48 h; procedure, shortened: as §1
[27] = test system: Aspergillus lentulus; assay: Antimicrobial activity against Aspergillus lentulus isolate CNM-CM-3134 obtained from sputum of patient after 48 hrs by broth microdilution method; format: functional; conditions: isolate CNM-CM-3134, 48 h; procedure, shortened: as §1
[28] = test system: Neosartorya hiratsukae; assay: Antimicrobial activity against Neosartorya hiratsukae isolate CNM-CM-3305 obtained from skin of patient after 48 hrs by broth microdilution method; format: functional; conditions: Aspergillus hiratsukae, isolate CNM-CM-3305, 48 h; procedure, shortened: as §1
[29] = test system: Aspergillus fumisynnematus; assay: Antimicrobial activity against Aspergillus fumisynnematus isolate CNM-CM-4063 obtained from bronchoalveolar aspirate of patient after 48 hrs by broth microdilution method; format: functional; conditions: isolate CNM-CM-4063, Lung; procedure, shortened: as §1

| Compound | MIC [1] [mg/L] | MIC [2] [mg/L] | MIC [3] [mg/L] | MIC [4] [mg/L] | MIC [5] [mg/L] | MIC [6] [mg/L] | MIC [7] [mg/L] | MIC [8] [mg/L] | MIC [9] [mg/L] | MIC [10] [mg/L] | MIC [11] [mg/L] | MIC [12] [mg/L] | MIC [13] [mg/L] | MIC [14] [mg/L] | MIC [15] [mg/L] | MIC [16] [mg/L] | MIC [17] [mg/L] | MIC [18] [mg/L] | MIC [19] [mg/L] | MIC [20] [mg/L] | other results |
| --- | --- | --- | --- | --- | --- | --- | --- | --- | --- | --- | --- | --- | --- | --- | --- | --- | --- | --- | --- | --- | --- |
| CC[C@@H]([C@H](C)O)n1ncn(-c2ccc(N3CCN(c4ccc(OC[C@@H]5CO[C@@](Cn6cncn6)(c6ccc(F)cc6F)C5)cc4)CC3)cc2)c1=O [POSACONAZOLE] | 2 (≈ 2.85 µM) | 0.28 (≈ 0.4 µM) | 0.33 (≈ 0.471 µM) | 0.25 (≈ 0.357 µM) | 0.5 (≈ 0.713 µM) | 0.4 (≈ 0.571 µM) | 0.25 (≈ 0.357 µM) | 0.16 (≈ 0.228 µM) | 0.5 (≈ 0.713 µM) | 0.41 (≈ 0.585 µM) | 0.625 (≈ 0.892 µM) | 0.03 (≈ 0.0428 µM) | 0.62 (≈ 0.885 µM) | 0.06 (≈ 0.0856 µM) | 0.12 (≈ 0.171 µM) | 0.25 (≈ 0.357 µM) | 0.29 (≈ 0.414 µM) | 0.33 (≈ 0.471 µM) | 1.16 (≈ 1.66 µM) | 0.1 (≈ 0.143 µM) | MIC [21]: 0.09 mg/L (≈ 0.128 µM); MIC [22]: 0.2 mg/L (≈ 0.285 µM); MIC [23]: 0.31 mg/L (≈ 0.442 µM); MIC [24]: 0.75 mg/L (≈ 1.07 µM); MIC [25]: 0.25 mg/L (≈ 0.357 µM); MIC [26]: 0.18 mg/L (≈ 0.257 µM); MIC [27]: 0.56 mg/L (≈ 0.799 µM); MIC [28]: 0.045 mg/L (≈ 0.0642 µM); MIC [29]: 0.12 mg/L (≈ 0.171 µM) |
| C[C@@H](c1nc(-c2ccc(C#N)cc2)cs1)[C@](O)(Cn1cncn1)c1ccc(F)cc1F [RAVUCONAZOLE] | 5.6 (≈ 12.8 µM) | 3 (≈ 6.86 µM) | 4.66 (≈ 10.7 µM) | 3 (≈ 6.86 µM) | 4 (≈ 9.14 µM) | 3.5 (≈ 8 µM) | 2 (≈ 4.57 µM) | 1.33 (≈ 3.04 µM) | 2 (≈ 4.57 µM) | 5.66 (≈ 12.9 µM) | 5 (≈ 11.4 µM) | 0.25 (≈ 0.571 µM) | 5 (≈ 11.4 µM) | 0.375 (≈ 0.857 µM) | 1.5 (≈ 3.43 µM) | 2 (≈ 4.57 µM) | 3.33 (≈ 7.61 µM) | 4 (≈ 9.14 µM) | 6 (≈ 13.7 µM) | 0.66 (≈ 1.51 µM) | MIC [21]: 0.5 mg/L (≈ 1.14 µM); MIC [22]: 5.33 mg/L (≈ 12.2 µM); MIC [23]: 3.5 mg/L (≈ 8 µM); MIC [24]: 7 mg/L (≈ 16 µM); MIC [25]: 4 mg/L (≈ 9.14 µM); MIC [26]: 5.33 mg/L (≈ 12.2 µM); MIC [27]: 6 mg/L (≈ 13.7 µM); MIC [28]: 0.25 mg/L (≈ 0.571 µM); MIC [29]: 0.83 mg/L (≈ 1.9 µM) |
